eIF4H FP inh: inhibitors of RNA binding by human eIF4H. eIF4H fluorescence polarization binding assay. inhibition, % at 35 µM. hit rate 0.94% among 290,000. AID 2012;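 note: calls also rest on retests at 20 µM and on dose response follow-up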
HCV core dimer: HCV core protein dimerization inhibition. hit rate 0.33% among 300,000. inhibition, % at 5 µM. TR-FRET GST/Flag-core106 dimerization, 1536-well;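 active = inhibition above the mean of all tested compounds plus 3 SD, set per screening campaign, cut at about 45% in these data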
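System: GST/Flag-tagged HCV core106 proteins. Incubation: compound-protein-antibody incubation 4 h at 22.5 °C. Technique: HTRF with 340 nm excitation, 617/671 nm emission. Medium: KF-containing HEPES buffer, pH 7.45, DTT, CHAPS, BSA. Read-out: inhibition (%) from 671 over 617 nm ratio. Also added: Eu(K)-anti-GST 90 ng/mL plus XL665-anti-Flag 1 µg/mL.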
MLLE-PAM2 inh: blocks PAM2 peptide binding to the PABP1 MLLE domain; AID 588489; inhibition, % at 20 µM; P11940; GST-MLLE / FITC-PAM2 fluorescence polarization; hit rate 0.36% among 360,000; in the data active = inhibition above about 35%, passing the limit was not always enough
Target sequence (P11940 whole entry, looked up, the tested form may be a part): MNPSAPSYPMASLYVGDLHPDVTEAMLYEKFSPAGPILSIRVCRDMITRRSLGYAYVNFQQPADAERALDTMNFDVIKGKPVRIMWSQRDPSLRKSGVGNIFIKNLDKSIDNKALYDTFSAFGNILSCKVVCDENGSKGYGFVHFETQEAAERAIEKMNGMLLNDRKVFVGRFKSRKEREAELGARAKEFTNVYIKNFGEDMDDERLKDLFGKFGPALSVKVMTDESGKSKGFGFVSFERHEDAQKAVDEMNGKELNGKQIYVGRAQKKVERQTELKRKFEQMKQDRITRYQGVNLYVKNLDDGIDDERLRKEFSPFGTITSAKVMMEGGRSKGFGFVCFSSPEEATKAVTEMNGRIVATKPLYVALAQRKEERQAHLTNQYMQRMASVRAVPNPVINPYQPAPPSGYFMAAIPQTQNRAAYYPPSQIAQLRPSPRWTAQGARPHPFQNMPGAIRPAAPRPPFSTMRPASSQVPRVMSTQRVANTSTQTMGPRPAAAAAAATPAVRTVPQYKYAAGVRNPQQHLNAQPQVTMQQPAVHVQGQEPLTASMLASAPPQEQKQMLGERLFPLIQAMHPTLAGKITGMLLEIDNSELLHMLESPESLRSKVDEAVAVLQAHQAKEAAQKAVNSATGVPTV
DNA FID counter: fluorescent intercalator displacement, NS3 helicase counter-screen | inhibition, % at 7.9 µM | hit rate 0.17% among 290,000 | DNA fluorescent intercalator displacement, fluorescence; in the data active = inhibition above about 37%;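 note: higher means more ethidium bromide displaced from hairpin DNA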
PABP polyA inh: blocks human PABP binding to poly(A) RNA. P11940. fluorescence polarization. inhibition, % at 35 µM. hit rate 1% among 290,000. AID 2014;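 note: calls also rest on retests at 20 µM and on dose response follow-up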
NS3 helicase inh: blocks Hepatitis C virus NS3 helicase unwinding; NS3 helicase DNA unwinding, Cy5 molecular beacon fluorescence; inhibition, % at 10.9 µM; AID 1800; hit rate 0.56% among 290,000;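 active = inhibition above the mean of all tested compounds plus 3 SD, set per campaign, cut at about 35% in these data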
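System: HCV NS3 helicase fragment; control set: DMSO and thioflavine S; technique: Cy5 fluorescence at 0 and 60 min, beacon hairpin quenching; reagent: beacon DNA duplex substrate plus ATP; replicates: singlicate; schedule: 1 h reaction at 25 °C, ATP-initiated; medium: MOPS buffer pH 6.5 with MgCl2, DTT, Tween20, BSA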
A number is an active result; n = inactive; u = inconclusive; x = no result shown; + = active, no number. Hits are enriched below; roughly 2% of the tested compounds scored in any of these assays. Unless noted, the rule behind the calls is not given here.

SMILES	eIF4H FP inh	HCV core dimer	MLLE-PAM2 inh	DNA FID counter	PABP polyA inh	NS3 helicase inh
COc1ccc(N)c2c1C(=O)c1ccccc1C2=O	n	n	n	n	n	n
CC(=O)c1cc(C#N)c(SCCC(C)C)nc1C	n	n	n	n	n	n
COc1cccc(-c2nnn(CC(=O)N(C3CCCCC3)C3CCS(=O)(=O)C3)n2)c1 (stereo unspecified)	x	x	n	x	x	x
O=S(=O)(CS(=O)(=O)c1ccccc1)c1ccccc1	x	x	n	x	x	x
OC(c1ccc(F)cc1)c1ncc(-c2ccc3ccccc3c2)[nH]1 (stereo unspecified)	x	x	n	x	x	x
CCCn1c(NC(=O)c2ccc([N+](=O)[O-])o2)nc2ccccc21	x	n	n	x	x	x
Cc1ccc(N2C(=O)C3CC(c4ccccc4)=C4C5C=CC(C6C(=O)N(c7ccc(C)cc7C)C(=O)C56)C4C3C2=O)c(C)c1 (stereo unspecified)	n	52	n	n	n	n
Cc1cc(=O)oc2cc(OCC(=O)NCc3ccco3)ccc12	n	n	n	94.5	n	n
C=CCn1c(C)cc(C(=O)CSc2nnc(Cc3ccccc3)o2)c1C	n	n	n	n	n	n
COCC(C)n1c(SCC(=O)NC(=O)NCc2ccccc2)nc2ccccc2c1=O (stereo unspecified)	x	x	n	x	x	x
Cc1cc(=O)oc2ccc(OCC(=O)NCc3ccco3)cc12	n	n	n	n	n	n
COCCNC(=O)C1(C)CCN(C(=O)c2ccc(SC(F)(F)F)cc2)C1 (stereo unspecified)	x	x	n	x	x	x
c1ccc2c(c1)OC(CCCN1CCCCC1)c1ccccc1S2 (stereo unspecified)	n	n	n	38	n	n
C=C(C)C(=O)Nc1cccc(C2=NOC3(C2)C[C@@H](C(N)=O)N(C(=O)/C=C/C=C/C)C3)c1 (stereo partly specified)	93	n	n	x	56	x
Cc1ccc([C@H]2C[C@@H](O)[C@H](n3cc(C4CC4)nn3)CN2C(=O)c2cccs2)cc1	x	x	n	x	x	x
CCCCCc1nnc(NC(=O)c2cccc(S(=O)(=O)N3CCOCC3)c2)s1	x	x	n	x	x	x
CC(C)CN1CCN(Cc2ccc(CN3CCCCC3)s2)CC1CCO (stereo unspecified)	63	n	n	n	10	n
O=C1c2ccccc2S(=O)(=O)N1CC(O)Cn1ccc2ccccc21 (stereo unspecified)	88	n	n	n	97	n
CCCNC(=O)C(Cc1ccc(I)cc1)NC(=O)C1CC1 (stereo unspecified)	x	x	n	x	x	x
O=C(CCS(=O)(=O)c1ccc(Br)cc1)NCCC1=CCCCC1	64	n	n	n	n	n
Cc1ccc(S(=O)(=O)N(C)C)cc1NC(=S)NNC(=O)C1CC1	n	n	n	n	n	n
O=C(c1ccc(Cl)c([N+](=O)[O-])c1)N1CCN(Cc2ccc3c(c2)OCO3)CC1	n	n	n	n	n	n
O=C(COC(=O)c1c(F)cccc1F)Nc1cccc(S(=O)(=O)N2CCCCC2)c1	x	x	n	x	x	x
CCOc1ccc(CN(C)CC(=O)Nc2ccc3c(c2)CCC3)cc1OC	76	n	n	n	n	n
CCCCc1ccc(NC(=O)CC(C)(C)C)cc1	98	n	n	n	+	n
SMILES	eIF4H FP inh	HCV core dimer	MLLE-PAM2 inh	DNA FID counter	PABP polyA inh	NS3 helicase inh
CCOc1ccc(/C=N/NC(=O)c2ccccc2C)cc1CN1CC2CC(C1)c1cccc(=O)n1C2 (stereo unspecified)	x	x	n	x	x	x
CC(NC(=O)c1cccc(S(=O)(=O)N2CCN(Cc3ccccc3)CC2)c1)c1ccc(Br)cc1 (stereo unspecified)	n	n	n	n	n	n
CCCCNC(=O)C1(C)CCN1C(=O)c1cc(C)n(C(C)(C)C)n1 (stereo unspecified)	x	x	n	x	x	x
O=C1CC(c2ccco2)Sc2nc3ccccc3n21 (stereo unspecified)	89	n	n	n	63	n
NC(=O)C1CCN(C(=O)CN2CCCc3ccccc32)CC1	78.2	n	n	n	66.2	n
C#CCN(C[C@@H]1[C@@H](OC(=O)NCc2ccccc2)[C@@H](OC(=O)NCc2ccccc2)CN(C(=O)OC(C)C)N1C(=O)OC(C)C)S(=O)(=O)c1ccc(C)cc1	x	x	n	x	x	x
COCc1cc(C)c(C#N)c(=S)[nH]1	n	n	37	n	n	n
CN(C)C=NC(=O)c1cn(-c2ccc(F)cc2)c(=O)c2ccccc12	9.9	n	n	n	n	n
O=C(/C=C/c1ccco1)Nc1ccccc1C(=O)O	n	n	n	n	67	n
COc1cc(/C=C2\C(=N)N3N=C(S(C)(=O)=O)SC3=NC2=O)ccc1OCCOc1ccccc1C	88	n	n	n	65	n
Cc1cccc2sc(N(CCCN(C)C)C(=O)c3ccc(S(=O)(=O)N4CCc5ccccc5C4)cc3)nc12	n	n	n	38	n	n

Source: PubChem BioAssay (several laboratories)
